{"source": "paper PMC12214485", "about": "(Scientific Reports, 2025)", "experiment": "DPPH free radical scavenging assay", "in_short": "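Each well held test compound and DPPH (added as 150 µM solution, half the well volume), made up with methanol. Incubated 30 min at room temperature, then absorbance read at 517 nm. Percent inhibition was calculated from blank and sample absorbances. Ascorbic acid served as reference. Three independent experiments were run, each in triplicate.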", "data": [{"smiles": "O=C1O[C@H]([C@@H](O)CO)C(O)=C1O", "note": "[Vitamin C, Ascorbic acid]", "values": [{"measurement": "antioxidant activity", "result": "95.1571 ± 0.057", "unit": "µg/mL"}]}]}
